What all share (format): functional, cell-based
In one assay the test system is P388. Nature of the assay: Anticancer activity against mouse P388 cells assessed as reduction in cell viability measured after 48 hrs by SRB assay. Conditions: P388, 48 h. A digest of the protocol: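 Suspension cells seeded at 10^4 cells/well and exposed 48 h to compound at 0.1–50 μM, dissolved in DMSO (less than 0.05%). Ellipticine served as positive control. Then washed, TCA-fixed, stained with 0.4% SRB in 1% acetic acid. Protein-bound dye extracted and absorbance read at 515 nm; IC50 taken.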

A further assay deals with KB. Kind of assay: Anticancer activity against human KB cells assessed as reduction in cell viability measured after 72 hrs by SRB assay. The gist of the method: (§1)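 Adherent cells seeded at 10^4 cells/well and exposed 72 h to compound at 0.1–50 μM, dissolved in DMSO (less than 0.05%). Ellipticine served as positive control. Afterwards cells washed, fixed with TCA, stained with 0.4% SRB in 1% acetic acid. Bound dye extracted and OD read at 515 nm; IC50 derived.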

The test system of the next assay is HT-29. Kind of assay: Anticancer activity against human HT-29 cells assessed as reduction in cell viability measured after 72 hrs by SRB assay. The note with it: HT-29, 72 h. A digest of the protocol:
as §1

For another assay, the system named is MCF7. Kind of assay: Anticancer activity against human MCF7 cells assessed as reduction in cell viability measured after 72 hrs by SRB assay. Conditions: MCF7, 72 h. The gist of the method:
as §1

The next assay relates to A549. Nature of the assay: Anticancer activity against human A549 cells assessed as reduction in cell viability measured after 72 hrs by SRB assay. Conditions: A549, 72 h. The gist of the method:
as §1

Assay [1] can be described thus: Anticancer activity against rat ASK cells assessed as reduction in cell viability measured after 72 hrs by SRB assay. A digest of the protocol:
as §1

Assay [2] can be described thus: Anticancer activity against human KKU-M213 cells assessed as reduction in cell viability measured after 72 hrs by SRB assay. The note with it: KKU-M213, 72 h. The gist of the method:
as §1

Another assay relates to HuCC-A1. Kind of assay: Anticancer activity against human HuCCa1 cells assessed as reduction in cell viability measured after 72 hrs by SRB assay. The note with it: HuCC-A1, 72 h. A digest of the protocol:
as §1

Assay [3] can be described thus: Anticancer activity against human KKU055 cells assessed as reduction in cell viability measured after 72 hrs by SRB assay. The gist of the method: as §1

pIC50: −log10 of the molar value.

Turning to `C=C1CC[C@@H]2[C@](C)(CO)[C@H](O)CC[C@@]2(C)[C@@H]1C/C=C1/C(=O)OC[C@H]1O` [ANDROGRAPHOLIDE], the pIC50 in the assay with P388 is 5.19; in the assay with KB, 4.50; in the assay on HT-29, 5.05; with MCF7, 5.07; in the assay on A549, 4.49; in assay [1] it was 4.46. For the same compound, the pIC50 in assay [2] is 5.03; in the assay with HuCC-A1, 4.63; in assay [3] it was 4.75.
`C=C1CC[C@@H]2[C@](C)(COC(C)=O)[C@H](OC(C)=O)CC[C@@]2(C)[C@@H]1C[C@H](SC(=S)N1CCN(C(c2ccccc2)c2ccccc2)CC1)C1=CCOC1=O`: the pIC50 in the assay on P388 is 4.44; in the assay on KB it was less than 4.30; in the assay with HT-29 it was less than 4.30; with MCF7, 4.37; in the assay with A549 it was less than 4.30; in assay [1], less than 4.30. In addition, the negative logarithm of the IC50 (pIC50) (in assay [2]; in the assay on HuCC-A1; in assay [3]) was less than 4.30 in each case.
In the case of `C=C1CC[C@@H]2[C@](C)(COC(C)=O)[C@H](OC(C)=O)CC[C@@]2(C)[C@@H]1C[C@H](SC(=S)N1CCN(c2ccccc2OC)CC1)C1=CCOC1=O`, the pIC50 with P388 is 5.24; in the assay with KB, 4.75; with HT-29, 5.18; with MCF7, 5.33; in the assay on A549, 4.55; in assay [1] it was 4.84. Besides, the negative logarithm of the IC50 (pIC50) in assay [2] is 5.25; in the assay on HuCC-A1, 5.09; in [3] it was 5.12.
In the case of `C=C1CC[C@@H]2[C@](C)(COC(C)=O)[C@H](OC(C)=O)CC[C@@]2(C)[C@@H]1C[C@H](SC(=S)N1CCc2ccccc2C1)C1=CCOC1=O`, the pIC50 in the assay on P388 was 5.36; with KB, 4.60; in the assay with HT-29, 5.15; in the assay with MCF7 it was 5.40; with A549, 4.60; in [1], 4.70. The pIC50 in assay [2] was 5.25; in the assay on HuCC-A1 it was 5.14; in assay [3], 5.26.
Regarding `C=C1CC[C@@H]2[C@](C)(COC(C)=O)[C@H](OC(C)=O)CC[C@@]2(C)[C@@H]1C[C@H](SC(=S)N(Cc1ccccc1)C(C)C)C1=CCOC1=O`, the pIC50 was 5.39 in the assay on P388; 4.61 in the assay with KB; 5.17 with HT-29; 5.43 with MCF7; 4.65 in the assay on A549; 4.69 in assay [1]. Also, the pIC50 in [2] is 5.26; with HuCC-A1, 5.06; in [3] it was 5.28.
As to `C=C1CC[C@@H]2[C@](C)(COC(C)=O)[C@H](OC(C)=O)CC[C@@]2(C)[C@@H]1C[C@H](SC(=S)N1CCc2ccccc2C1c1ccccc1)C1=CCOC1=O` (stereo not given in full), the pIC50 with P388 is 5.27; with KB, 4.74; with HT-29, 5.02; with MCF7 it was 5.25; with A549, 4.53; in assay [1], 4.63. Besides, the pIC50 in assay [2] is 5.17; in the assay with HuCC-A1, 5.03; in assay [3], 5.19.
Regarding `C=C1CC[C@@H]2[C@](C)(COC(C)=O)[C@H](OC(C)=O)CC[C@@]2(C)[C@@H]1C[C@H](SC(=S)N1CCN(c2ccc(O)cc2)CC1)C1=CCOC1=O`, the pIC50 with P388 is 5.24; with KB it was 5.22; in the assay with HT-29 it was 5.31; in the assay with MCF7 it was 5.59; with A549, 4.66; in assay [1] it was 5.32. The results for the pIC50 (in assay [2]; in the assay with HuCC-A1; in assay [3]) were 5.31, 5.31 and 5.28, respectively.
For `C=C1CC[C@@H]2[C@](C)(COC(C)=O)[C@H](OC(C)=O)CC[C@@]2(C)[C@@H]1C[C@H](SC(=S)N1CCN(Cc2ccc(Cl)cc2)CC1)C1=CCOC1=O`, the pIC50 in the assay with P388 is 5.32; in the assay with KB it was less than 4.30; in the assay on HT-29, 4.86; with MCF7 it was 5.25; in the assay with A549, 4.48; in [1], 4.58. In addition, the pIC50 in assay [2] is 5.17; with HuCC-A1, 4.67; in assay [3] it was 5.21.
In the case of `C=C1CC[C@@H]2[C@](C)(COC(C)=O)[C@H](OC(C)=O)CC[C@@]2(C)[C@@H]1C[C@H](SC(=S)N1CCN(c2ncccn2)CC1)C1=CCOC1=O`, the pIC50 in the assay with P388 is 5.37; in the assay on KB it was 5.16; in the assay with HT-29 it was 5.34; in the assay with MCF7 it was 6.08; in the assay on A549, 4.75; in assay [1], 5.14. Moreover, the pIC50 in assay [2] was 5.28; with HuCC-A1, 5.24; in assay [3] it was 5.28.
Regarding `C=C1CC[C@@H]2[C@](C)(COC(C)=O)[C@H](OC(C)=O)CC[C@@]2(C)[C@@H]1C[C@H](SC(=S)N1CCN(Cc2ccc3c(c2)OCO3)CC1)C1=CCOC1=O`, the pIC50 is 5.34 in the assay on P388; 4.67 with KB; 5.10 in the assay on HT-29; 5.25 in the assay with MCF7; 4.53 in the assay on A549; 4.83 in [1]. Moreover, the pIC50 in assay [2] was 5.12; with HuCC-A1 it was 4.94; in [3] it was 5.01.
